Measurements gathered from unrelated publications.
Lines come from different studies, so protocols differ.

Compound | system | setting | concentration
COc1cccc(-c2n[nH]c(SCc3ccccn3)n2)c1OC | male Sprague-Dawley rat, plasma | oral, 10 mg/kg, 1 h, single dose | 10400 ng/mL
Cc1noc(C)c1Cn1cc(N2C(=O)CN(Cc3cccc(O)c3)C2=O)cn1 | male Sprague-Dawley rat, plasma | oral, 10 mg/kg, 1 h | 8.29 ng/mL
COc1ccc2c(=O)n(C)c(-c3ccccc3)nc2c1 | male Sprague-Dawley rat, spleen | oral, 30 mg/kg, 4 h | 6.13 ng/mL
CN(C(=O)n1cnc(-c2ccc[n+]([O-])c2)c1)C1CCCCC1 | Wistar rat, plasma | oral, 10 mg/kg, 8 h | 278 ng/mL
CCOC(=O)[C@@]12C[C@@H]1[C@@H](n1ccc3c(NC)nc(C#Cc4ccc(Cl)s4)nc31)[C@H](O)[C@@H]2O | male Sprague-Dawley rat, plasma | oral, 1 mg/kg, 1 h | 9.55 ng/mL
COc1ccc(C)c2sc(NC(=O)c3ccncc3)nc12 | rat, brain | oral, 10 mg/kg, 1 h | ~10 µM
Cc1noc(C)c1Cn1cc(N2C(=O)N(Cc3cccc(O)c3)C(C)(C)C2=O)cn1 | male Sprague-Dawley rat, plasma | oral, 100 mg/kg, 8 h, single dose | 5.2 ng/mL
COc1nc(-c2cc(C)c(N[C@@H](C)c3cc(F)cc(F)c3)nn2)ccc1-n1cnc(C)c1 | male Sprague-Dawley rat, CSF | oral, 50 mg/kg, 4 h, multiple doses, once daily | 301 ng/mL
CCc1cc(-c2noc(-c3cc(OC)nc(C4CCCC4)c3)n2)cc(C)c1OC[C@@H](O)CO | Wistar rat, plasma | oral, 0.3 mg/kg, 24 h, single dose | 5 ng/mL
Cc1ccc(-c2cc(C(F)(F)F)nn2-c2ccc(S(N)(=O)=O)cc2)cc1 | male Sprague-Dawley rat, plasma | oral, 20 mg/kg, 8 h | 0.91 µM
CCCOc1ccc(OC)c(F)c1C(=O)c1ccc(C(=O)N[C@@H]2CNC[C@H]2NC(=O)c2ccc3[nH]ncc3c2)cc1 | rat, plasma | intravenous, 559 µg, 10 min, single dose | 470 ng/mL
